# Compounds with a hit are over-represented: about 9.6% of the library has one in this group of screens.
# Lmaj promast: Leishmania major promastigote growth inhibition, primary screen | Leishmania major promastigotes, resazurin fluorescence viability | inhibition, % at 10 µM | 9% of 200,000 active | AID 1063, 2008; in the data active = inhibition above about 50%;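 note: promastigotes grown with compound for 44 hours at 28 °C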
# PMI activator: activators of human PMI, primary screen, biochemical, fluorescence intensity, near-Km mannose 6-phosphate | Mannose-6-phosphate isomerase (Homo sapiens), P34949 | activation factor at 20 µM | AID 1214, 2008 | purified human PMI, coupled resazurin fluorescence, 20 min; hits give high values; 1 = vehicle control, 0 substrate-free wells | 0.005% of 190,000 active;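 active = activation factor of 2 or more at 20 µM, relative to plate controls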
# Target sequence (P34949 whole entry, looked up): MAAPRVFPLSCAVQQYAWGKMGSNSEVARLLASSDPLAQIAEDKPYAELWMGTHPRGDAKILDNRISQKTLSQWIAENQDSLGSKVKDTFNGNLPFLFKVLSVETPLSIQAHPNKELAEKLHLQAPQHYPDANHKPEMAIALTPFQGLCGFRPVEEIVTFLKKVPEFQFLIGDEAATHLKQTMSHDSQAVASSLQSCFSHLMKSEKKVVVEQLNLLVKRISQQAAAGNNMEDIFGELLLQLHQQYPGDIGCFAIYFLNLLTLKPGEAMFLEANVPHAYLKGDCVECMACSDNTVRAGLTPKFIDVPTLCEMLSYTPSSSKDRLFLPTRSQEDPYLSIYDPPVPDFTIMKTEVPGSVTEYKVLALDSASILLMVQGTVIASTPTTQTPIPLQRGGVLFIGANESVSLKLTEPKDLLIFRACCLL
# HCT116 bCat-KO: primary screen for growth suppressors in beta-catenin knockout HCT116 cells (colon tumor, human) | 1.5% of 140,000 active | HCT116 beta-catenin knockout viability, CellTiter-Glo, 60 h; hits give low values | viability, % at 10 µM;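 active = viability at or under a set limit, the compound median less 4 SD, cut at about 6% in these data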;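 note: 0% = Hyamine 1622 control at 20 µM and 100% = untreated cell control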
# PMI act satM6P: human PMI activators, high substrate, primary screen, biochemical, fluorescence intensity, near-saturating mannose 6-phosphate. coupled PMI enzyme assay, resazurin fluorescence, 20 min; hits give high values; 1 = untreated enzyme, 0 = substrate-free blank. activation factor at 20 µM. 0.34% of 190,000 active. AID 1216, 2008;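 active = activation factor of 2 or more at 20 µM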
#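 Material: human phosphomannose isomerase with PGI, G6PDH, diaphorase coupling enzymes / Reagent: Man-6-P substrate 1.0 mM / Dosing: single compound dose of 20 µM, 1% DMSO final / Incubation: enzyme reaction with compound 20 min at room temperature / Signal: resorufin fluorescence (Ex 544/Em 590 nm) from resazurin via diaphorase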
# HCT116 PTEN-null: growth suppression of PTEN-null HCT116, primary screen, cell-based, CellTiter-Glo | HCT116 PTEN-null viability, 60 h; hits give low values | viability, % at 10 µM | 1.2% of 140,000 active | AID 827, 2007;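 active = viability at or below a set limit, 4 SD under the median of all tested compounds, cut at about 3.7% in these data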;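 note: PTEN knockout HCT116 line with beta catenin targeted HCT116 as companion control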
# Lmaj promast 1uM: Leishmania major promastigote growth inhibition, confirmation, 1 µM repeat of primary hits. shares compounds with Lmaj promast. L. major promastigote growth, resazurin fluorescence, 48 h. inhibition, % at 1 µM. 13% of 1,100 active;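 active = inhibition above about 50% in both repeat tests, limit read from the data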
# Numbers without * were called inactive; nt = no result shown.
SMILES,Lmaj promast,PMI activator,HCT116 bCat-KO,PMI act satM6P,HCT116 PTEN-null,Lmaj promast 1uM
Cc1ccccc1Nc1cc2ccccc2c(=O)[nH]1,53*,1.2,22,1.6,13,-10
Cc1cc(C(=O)N/N=C/c2ccc3c(c2)OCO3)c(C)n1-c1ccc(F)cc1,29,1.5,nt,1.3,nt,nt
COCCn1cc(C(=O)c2ccccc2OCC(=O)Nc2cc(C)on2)cc(C#N)c1=O,-3,1,90,1,95,nt
O=C(C1CCC(Cn2c(=S)[nH]c3ccccc3c2=O)CC1)N1CCOCC1 (stereo not given),-1,0.9,85,0.9,83,nt
CC(C)c1ccc(S(=O)(=O)c2ccc(NN)cc2)cc1,97*,1.6,nt,2.2*,nt,-4
CN(C)c1ccc(/C=N/N=C/c2ccccc2O)cc1,-6,1.5,90,1.9,88,nt
Cc1cc(C)n(S(=O)(=O)/C=C/c2ccccc2)n1,98*,0.9,94,0.9,89,-2
COC(=O)c1cc2c(=O)n3ccccc3nc2n(Cc2cccnc2)c1=N,19,nt,nt,nt,nt,nt
Clc1ccc(-c2nnc(Sc3nc4ccccc4o3)c3ccccc23)cc1,90*,1.1,19,1.1,26,7
OC(COC(c1ccccc1)c1ccccc1)CN1CCN(c2ccccn2)CC1 (stereo not given),4,1,85,1,75,nt
Cc1ccc(C)c(NS(=O)(=O)c2cc(C(=O)Nc3ccccc3-c3ccccc3)ccc2C)c1,26,0.9,46,0.9,35,nt
NC(C(=O)O)C1CC(Cl)=NO1 (stereo not given),100*,1,95,1,94,94*
N#Cc1cc(Oc2cccc3cccnc23)c(-n2nnc3ccccc32)cc1C#N,69*,0.9,13,0.9,22,-10
Cc1ccc(C(=O)N/C(=C/c2ccc(-c3cccc([N+](=O)[O-])c3)o2)C(=O)NC(C)C)cc1,2,0.9,84,0.9,77,nt
N#Cc1ccc(OCC(=O)NCCc2ccccn2)cc1,-1,1.1,104,1.1,97,nt
Cc1ccc2[nH]c(=O)c(CN(CC3CCCO3)C(=S)Nc3ccccc3)cc2c1 (stereo not given),54*,0.8,42,1.1,35,nt
Cc1ccccc1-c1c(C)oc2cc(O)ccc2c1=O,4,1,101,1,91,nt
COc1ccc(OC)c(C(c2nnnn2C2CCCC2)N2CCc3ccccc3C2)c1 (stereo not given),88*,0.8,67,0.9,66,4
c1ccc(-n2nnnc2Oc2cccc3cccnc23)cc1,63*,1,49,1.1,25,-12
CC(C)Sc1nc2ccccc2n1CC(N)=O,-2,1.1,99,1.1,104,nt
Cc1ccccc1N=C1Nc2ccccc2CS1,51*,1,82,1,86,6
CCOC(=O)c1sc(NC(=O)C(C)Sc2nc(N)cc(=O)[nH]2)nc1C (stereo not given),-6,1,nt,1,nt,nt
OCCSc1nc(-c2ccccc2)nc2c1CCC2,52*,0.9,93,1,88,-13
COc1ccc(N2CCC(CNC(=O)Nc3cccc(OC)c3)C2)cc1 (stereo not given),4,0.3,80,0.4,81,nt
O=S(=O)(c1ccccc1)c1ncc(C(F)(F)F)cc1Cl,72*,1,nt,0.9,nt,39
SMILES,Lmaj promast,PMI activator,HCT116 bCat-KO,PMI act satM6P,HCT116 PTEN-null,Lmaj promast 1uM
Cc1ccc(NC(=O)c2cccc(OC(F)F)c2)c(OC(F)F)c1,-4,0.8,91,0.8,94,nt
Cc1ccc(-c2nnc(N3CCCCC3)c3ccccc23)cc1S(=O)(=O)N(C)C,19,0.9,77,0.9,60,nt
CC(C)(C)c1ccc(-c2ncccc2O)cc1,100*,0.9,nt,0.9,nt,83*
COC(=O)c1ccc(CN(Cc2ccc(C(=O)OC)o2)C(C)(C)C)o1,97*,1,89,1,97,-12
CC(C)N1CCc2c(sc(NC(=O)c3ccc(S(=O)(=O)N4CCOCC4)cc3)c2C#N)C1,-7,0.8,79,0.8,84,nt
CCN1CNC(=S)N(Cc2ccccc2)C1,-2,1.1,83,1.1,88,nt
CCN1CCN(c2cc(SC(C)C)nc(-c3ccc(OC)cc3)n2)CC1,100*,1.1,60,1.1,56,0
CCN1C(=O)C(CC(=O)Nc2ccc(Br)cc2)N(CCCc2ccccc2)C1=S (stereo not given),92*,1,33,1.1,23,-7
Cc1ncc([N+](=O)[O-])n1CCOC(=O)c1cc(Cl)cc(Cl)c1N,60*,0.9,81,0.5,72,-6
CCN1C(=O)C(CC(=O)Nc2ccc(F)cc2)N(CCCN2CCN(c3ccc(F)cc3)CC2)C1=S (stereo not given),47,1,nt,1,nt,nt
O=C(N/N=C/c1ccc(N2CCOCC2)cc1)C1CC1,12,1.1,nt,1.1,nt,nt
CC(C(=O)Nc1ccccc1Sc1ccccc1)N(c1ccccc1)S(C)(=O)=O (stereo not given),99*,0.9,85,0.9,73,nt
Fc1ccc(-c2cc(-c3nnc4n3CCCCC4)c3ccccc3n2)cc1,52*,0.9,92,1,86,-12
Cn1nc([N+](=O)[O-])nc1Sc1nnc(-c2ccccc2)o1,99*,1.1,3.4*,1.1,2.6*,-2
C/C(=N\NC(=O)CN(c1ccccc1)S(=O)(=O)c1ccccc1[N+](=O)[O-])C(C)(C)C,90*,0.8,86,0.9,93,nt
COC(=O)c1ccccc1NC(=S)NC(NC(=O)COc1ccccc1)C(Cl)(Cl)Cl (stereo not given),99*,0.8,75,0.9,77,23
O=C(Nc1ccc(Br)cc1)C(c1ccccc1)c1ccccc1,-2,1,nt,1.1,nt,nt
COC(CNC(=O)C1CCN(C(=O)c2cc3oc(C)cc3n2Cc2c(F)cccc2Cl)CC1)OC,9,1.2,nt,1,nt,nt
O=c1[nH]cc([N+](=O)[O-])cc1Br,61*,1,93,0.9,98,-5
COC(=O)N/N=C(\C)c1ccccc1Br,-3,1,94,1.1,88,nt

# Assay outcomes: PubChem, several laboratories
